Results on three molecules are retold here after paper PMC8800389 (Neuron, 2020).

Data set [1] has as its target T1, PPIL1 (Homo sapiens, UniProt Q9Y3C6).
T1 sequence (Q9Y3C6 1-166): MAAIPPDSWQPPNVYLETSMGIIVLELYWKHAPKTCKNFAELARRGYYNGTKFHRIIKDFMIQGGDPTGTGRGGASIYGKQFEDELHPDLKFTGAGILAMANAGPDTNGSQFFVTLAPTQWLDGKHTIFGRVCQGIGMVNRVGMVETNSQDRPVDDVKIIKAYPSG
It is filed as biochemical. The settings on record: catalytic concentrations of PPIL1 WT, 25 mM sodium phosphate, 100 mM NaCl, 1 mM dithiothreitol, 5% D2O, pH 7.0, 950 MHz; Figure S6I. Summed up: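 Substrate: uniformly 15N-labeled PRP17 peptide (residues 84–101), made as a His-SUMO fusion in BL21(DE3) in 15N minimal medium. Induction was 1 mM IPTG, 37 °C, 8 h. Ni-NTA, SUMO protease cleavage (30 °C, 6 h) and C18 reverse-phase HPLC followed, then lyophilisation. ZZ mixing times 120 (×2), 150, 200, 250 (×2), 350, 450, 600 and 750 ms on a TXO cryoprobe.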

Data set [2] can be described thus: cis/trans conformation of the PRP17 Gly94-Pro95 bond by 1H-13C HSQC. It is filed as physicochemical. The settings on record: 500 μM peptide in PBS (pH 7.4), 5 % v/v D2O, 750 MHz.
Data set [3] addresses T2, PPIL1 p.T107A, purified recombinant (human, UniProt Q9Y3C6 1-166, p.T107A).
T2 sequence (looked up): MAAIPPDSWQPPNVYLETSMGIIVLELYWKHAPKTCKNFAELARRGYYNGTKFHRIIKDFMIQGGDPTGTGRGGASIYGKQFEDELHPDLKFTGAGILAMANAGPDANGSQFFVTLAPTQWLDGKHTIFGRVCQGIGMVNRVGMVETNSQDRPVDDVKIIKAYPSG
Nature of the data set: SPR.

For the molecule TYETMFAPEFGPENPFRT, the “proline isomerization by PPIL1 WT (ZZ exchange)” value in data set [1] is given as “This was also confirmed”.

Consider Ac-FAPEFGPENPFRT-NH2, for which the Gly94-Pro95 bond conformation result in data set [2] was “present in both cis and trans conformations”.

B1: N-terminal GST tagged SKIP 59–129 (domain or fragment, UniProt Q13573 59-129, looked up)
chain: GDGGAFPEIHVAQYPLDMGRKKKMSNALAIQVDSEGKIKYDAIARQGQSKDKVIYSKYTDLVPKEVMNADD
For B1, the binding result in data set [3] is listed as “binds”.
